In ChEMBL document CHEMBL2417530, “Coumarin derivatives protect against ischemic brain injury in rats” (Eur J Med Chem, 2013) one finds Activity and viability data, which are given here for eleven molecules.

Active and inactive are the calls of the source. No cut-off for these calls is given here.

Series [1] concerns Rattus norvegicus. Briefly: In vivo neuroprotective activity in Sprague-Dawley rat transient middle cerebral artery occlusion model assessed as reduction of infarct size at 6 mg/kg, iv measured 24 hrs post reperfusion by TTC staining assay relative to vehicle-treated control. In kind it is functional. Summed up: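 Male Sprague-Dawley rats, 7 weeks, 260–280 g, under 10% chloral hydrate ip. Right MCA occluded 60 min by tip-burned 4-0 nylon thread via common carotid, then reperfused. Saline or drug given iv at reperfusion, ethanol as cosolvent. Killed 24 h later; six 2 mm slices in 1% TTC in PBS, 37 °C, 30 min. Infarct area traced as % of total area; n = 12.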

Series [2] has as its system Rattus norvegicus. Description: In vivo neuroprotective activity in Sprague-Dawley rat transient middle cerebral artery occlusion model assessed as reduction of brain-water content at 6 mg/kg, iv measured 24 hrs post reperfusion. In kind it is functional, organism-based. The arrangement: dose 6 mg/kg. Summed up: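 Male SD rats (7 weeks, 260-280 g) had 60 min transient right MCA occlusion with a nylon filament, then reperfusion. Saline or drug (1.5, 3.0, 6.0 mg/kg) was injected iv at reperfusion. Animals without neurological deficit were replaced. At 24 h brains were oven-dried at 110 °C for 24 h, and water content was taken as (wet−dry)/wet; n = 12.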

The test system of series [3] is PC-12. Description: Neuroprotective activity in rat PC12 cells assessed as attenuation of oxygen-glucose deprivation-induced cellular damage at 10 uM by MTT assay relative to control. Type of series: functional. The procedure, abridged: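 PC12 cells were seeded at 5×10^3/well for 24 h. OGD insult was low-glucose medium plus 5 mM sodium dithionite for 24 h, given together with 10 µM compound. MTT (5 mg/mL) was added for 4 h and absorbance read at 570 nm. Viability was expressed as % of full-medium control; n = 3.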
On the technique in general: Tetrazolium assays rely on reduction of a dye to a coloured formazan, in cell work by metabolically active cells.

Series [4] in a line: Cytotoxicity against rat PC12 cells assessed as cell proliferation at 10 uM by MTT assay relative to control. Type of series: cell-based, PC-12. The conditions noted are these: read-out: Activity. Summed up: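 PC12 cells were grown in DMEM with 5% FBS, 5% horse serum and 2 mM glutamine at 37 °C, 5% CO2. They were seeded at 5×10^3 cells/well for 24 h, then exposed to 10 µM compound in full medium. Viability was read by MTT (5 mg/mL, 4 h) at 570 nm as % of control absorbance; n = 3.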

With `CC1=NN(c2ccccc2)C(=O)C1`, the outcome in series [1] and in series [2] was Active.

Regarding `Cc1c(CCC(=O)N2CCN(C)CC2)c(=O)oc2cc(O)cc(O)c12`, the Activity in series [3] was determined as 46.1%. For the same molecule, in series [4], the viability at 10 µM is 97.5%.

For `CCOc1ccc2c(C)c(N3CCN(C)CC3)c(=O)oc2c1`, the Activity in series [3] is given as 45.6%. In addition, in series [4], the viability at 10 µM was 101%.

Regarding `CC(=O)N1CCN(c2c(C)c3c(O)cc(O)cc3oc2=O)CC1`, in series [3], the Activity stood at 48.4%. Also, the viability at 10 µM in series [4] was determined as 98.1%.

On to `COc1ccc2c(C)c(N3CCN(C)CC3)c(=O)oc2c1`, for which, in series [3], the Activity is listed as 43.7%. Moreover, in series [4], the viability at 10 µM came out at 100%.

With `Cc1c(N2CCN(C(=O)Nc3ccc(OC(F)(F)F)cc3)CC2)c(=O)oc2cc(O)cc(O)c12`, the Activity in series [3] is reported as 48.7%. For the same molecule, the viability at 10 µM in series [4] amounted to 99.5%.

As to `CCCCOc1cc(O)cc2oc(=O)c(N3CCN(C)CC3)c(C)c12`, the Activity in series [3] worked out at 46.2%. The viability at 10 µM in series [4] was found to be 197%.

As for `Cc1c(N2CCN(C)CC2)c(=O)oc2cc(O)cc(OC(C)C)c12`, the Activity in series [3] is 51.8%. Also, in series [4], the viability at 10 µM is 119%.

As to `Cc1c(N2CCN(C(=O)CCl)CC2)c(=O)oc2cc(O)cc(O)c12`, in series [3], the Activity is 48.1%. In series [4], the viability at 10 µM was 97.4%.

In the case of `Cc1c(N2CCN(C)CC2)c(=O)oc2cc3c(cc12)OCO3`, the Activity in series [3] is 47.9%. For the same molecule, the viability at 10 µM in series [4] was 101%.

Regarding `Cc1c(N2CCN(C)CC2)c(=O)oc2cc(O)cc(OCc3ccccn3)c12`, the Activity in series [3] is reported as 44.2%. Besides, the viability at 10 µM in series [4] amounted to 116%.
